Measured values: ChEMBL document CHEMBL5058577, “EUbOPEN Chemogenomics Library 2 (Multiplex)” (2022)

System: Fibroblast
Assay: Multiplex assay against human fibroblast
Assay type: toxicity, cell-based
Outline: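 Live cells carried four stains from seeding: Hoechst33342, BioTracker Green Microtubule Cytoskeleton Dye, MitoTracker Red and Annexin V Alexa Fluor 680. They were imaged on a CQ1 microscope at 37°C and 5% CO2 after compound addition. Using CellPathfinder machine-learning gating, cells were split into Hoechst high-intensity objects or normal cells, normal cells into healthy, pyknosed or fragmented nuclei, and pyknosed cells into mitotic or apoptotic; tubulin, mitochondrial-mass and membrane-permeability phenotypes are per cents of healthy-nucleus cells.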

[1] = 12 h, 1 µM, compound concentration 1 uM, replicate 1
[2] = 12 h, 1 µM, compound concentration 1 uM, replicate 2
[3] = 12 h, 10 µM, compound concentration 10 uM, replicate 1
[4] = 12 h, 10 µM, compound concentration 10 uM, replicate 2
[5] = 24 h, 1 µM, compound concentration 1 uM, replicate 1
[6] = 24 h, 1 µM, compound concentration 1 uM, replicate 2
[7] = 24 h, 10 µM, compound concentration 10 uM, replicate 1
[8] = 24 h, 10 µM, compound concentration 10 uM, replicate 2
[9] = 48 h, 1 µM, compound concentration 1 uM, replicate 1
[10] = 48 h, 1 µM, compound concentration 1 uM, replicate 2
[11] = 48 h, 10 µM, compound concentration 10 uM, replicate 1
[12] = 48 h, 10 µM, compound concentration 10 uM, replicate 2

SMILES: CC(C)(O)C(=O)N1CCN(c2ccc(C(F)(F)F)c(C3=C(c4c[nH]c5ccccc45)C(=O)NC3=O)c2)CC1
- Population Apoptotic (%) [1]: 41%
- Population Fragmented Nuclei (%) [1]: 14%
- Population Healthy Nuclei (%) [1]: 68%
- Population Hoechst High Intensity Objects (%) [1]: 2%
- Population Membrane Permeable-Phenotype (%) [1]: 0%
- Population Mitochondria Different-Phenotype (%) [1]: 9%
- Population Mitotic Cells (%) [1]: 58%
- Population Normal (%) [1]: 97%
- Population Pyknosed Nuclei (%) [1]: 17%
- Population Tubulin-Different-Phenotype (%) [1]: 30%
- Total Cell Count [1]: 144
- Population Apoptotic (%) [2]: 32%
- Population Fragmented Nuclei (%) [2]: 30%
- Population Healthy Nuclei (%) [2]: 46%
- Population Hoechst High Intensity Objects (%) [2]: 5%
- Population Membrane Permeable-Phenotype (%) [2]: 5%
- Population Mitochondria Different-Phenotype (%) [2]: 5%
- Population Mitotic Cells (%) [2]: 67%
- Population Normal (%) [2]: 94%
- Population Pyknosed Nuclei (%) [2]: 22%
- Population Tubulin-Different-Phenotype (%) [2]: 56%
- Total Cell Count [2]: 170
- Population Apoptotic (%) [3]: 33%
- Population Fragmented Nuclei (%) [3]: 17%
- Population Healthy Nuclei (%) [3]: 50%
- Population Hoechst High Intensity Objects (%) [3]: 4%
- Population Membrane Permeable-Phenotype (%) [3]: 1%
- Population Mitochondria Different-Phenotype (%) [3]: 25%
- Population Mitotic Cells (%) [3]: 66%
- Population Normal (%) [3]: 96%
- Population Pyknosed Nuclei (%) [3]: 32%
- Population Tubulin-Different-Phenotype (%) [3]: 83%
- Total Cell Count [3]: 125
- Population Apoptotic (%) [4]: 35%
- Population Fragmented Nuclei (%) [4]: 26%
- Population Healthy Nuclei (%) [4]: 31%
- Population Hoechst High Intensity Objects (%) [4]: 6%
- Population Membrane Permeable-Phenotype (%) [4]: 15%
- Population Mitochondria Different-Phenotype (%) [4]: 10%
- Population Mitotic Cells (%) [4]: 64%
- Population Normal (%) [4]: 93%
- Population Pyknosed Nuclei (%) [4]: 42%
- Population Tubulin-Different-Phenotype (%) [4]: 90%
- Total Cell Count [4]: 137
- Population Apoptotic (%) [5]: 50%
- Population Fragmented Nuclei (%) [5]: 22%
- Population Healthy Nuclei (%) [5]: 61%
- Population Hoechst High Intensity Objects (%) [5]: 1%
- Population Membrane Permeable-Phenotype (%) [5]: 0%
- Population Mitochondria Different-Phenotype (%) [5]: 3%
- Population Mitotic Cells (%) [5]: 50%
- Population Normal (%) [5]: 98%
- Population Pyknosed Nuclei (%) [5]: 16%
- Population Tubulin-Different-Phenotype (%) [5]: 40%
- Total Cell Count [5]: 161
- Population Apoptotic (%) [6]: 31%
- Population Fragmented Nuclei (%) [6]: 31%
- Population Healthy Nuclei (%) [6]: 45%
- Population Hoechst High Intensity Objects (%) [6]: 8%
- Population Membrane Permeable-Phenotype (%) [6]: 2%
- Population Mitochondria Different-Phenotype (%) [6]: 8%
- Population Mitotic Cells (%) [6]: 68%
- Population Normal (%) [6]: 91%
- Population Pyknosed Nuclei (%) [6]: 23%
- Population Tubulin-Different-Phenotype (%) [6]: 58%
- Total Cell Count [6]: 176
- Population Apoptotic (%) [7]: 26%
- Population Fragmented Nuclei (%) [7]: 24%
- Population Healthy Nuclei (%) [7]: 40%
- Population Hoechst High Intensity Objects (%) [7]: 7%
- Population Membrane Permeable-Phenotype (%) [7]: 2%
- Population Mitochondria Different-Phenotype (%) [7]: 30%
- Population Mitotic Cells (%) [7]: 73%
- Population Normal (%) [7]: 92%
- Population Pyknosed Nuclei (%) [7]: 34%
- Population Tubulin-Different-Phenotype (%) [7]: 79%
- Total Cell Count [7]: 131
- Population Apoptotic (%) [8]: 36%
- Population Fragmented Nuclei (%) [8]: 27%
- Population Healthy Nuclei (%) [8]: 33%
- Population Hoechst High Intensity Objects (%) [8]: 3%
- Population Membrane Permeable-Phenotype (%) [8]: 6%
- Population Mitochondria Different-Phenotype (%) [8]: 20%
- Population Mitotic Cells (%) [8]: 63%
- Population Normal (%) [8]: 96%
- Population Pyknosed Nuclei (%) [8]: 39%
- Population Tubulin-Different-Phenotype (%) [8]: 90%
- Total Cell Count [8]: 138
- Population Apoptotic (%) [9]: 64%
- Population Fragmented Nuclei (%) [9]: 21%
- Population Healthy Nuclei (%) [9]: 61%
- Population Hoechst High Intensity Objects (%) [9]: 5%
- Population Membrane Permeable-Phenotype (%) [9]: 0%
- Population Mitochondria Different-Phenotype (%) [9]: 12%
- Population Mitotic Cells (%) [9]: 36%
- Population Normal (%) [9]: 94%
- Population Pyknosed Nuclei (%) [9]: 17%
- Population Tubulin-Different-Phenotype (%) [9]: 38%
- Total Cell Count [9]: 155
- Population Apoptotic (%) [10]: 41%
- Population Fragmented Nuclei (%) [10]: 33%
- Population Healthy Nuclei (%) [10]: 37%
- Population Hoechst High Intensity Objects (%) [10]: 7%
- Population Membrane Permeable-Phenotype (%) [10]: 1%
- Population Mitochondria Different-Phenotype (%) [10]: 15%
- Population Mitotic Cells (%) [10]: 58%
- Population Normal (%) [10]: 92%
- Population Pyknosed Nuclei (%) [10]: 28%
- Population Tubulin-Different-Phenotype (%) [10]: 67%
- Total Cell Count [10]: 165
- Population Apoptotic (%) [11]: 54%
- Population Fragmented Nuclei (%) [11]: 33%
- Population Healthy Nuclei (%) [11]: 27%
- Population Hoechst High Intensity Objects (%) [11]: 12%
- Population Membrane Permeable-Phenotype (%) [11]: 0%
- Population Mitochondria Different-Phenotype (%) [11]: 53%
- Population Mitotic Cells (%) [11]: 45%
- Population Normal (%) [11]: 87%
- Population Pyknosed Nuclei (%) [11]: 38%
- Population Tubulin-Different-Phenotype (%) [11]: 93%
- Total Cell Count [11]: 123
- Population Fragmented Nuclei (%) [12]: 35%
- Population Healthy Nuclei (%) [12]: 25%
- Population Hoechst High Intensity Objects (%) [12]: 6%
- Population Membrane Permeable-Phenotype (%) [12]: 10%
- Population Mitochondria Different-Phenotype (%) [12]: 30%
- Population Normal (%) [12]: 93%
- Population Pyknosed Nuclei (%) [12]: 40%
- Population Tubulin-Different-Phenotype (%) [12]: 83%
- Total Cell Count [12]: 129
